Laboratory results reported in ChEMBL document CHEMBL1949585, “Design, synthesis and evaluation of telomerase inhibitory, hTERT repressing, and anti-proliferation activities of symmetrical 1,8-disubstituted amidoanthraquinones” (Eur J Med Chem, 2012).
Activity calls are given as the source filed them. No cut-off for these calls is given here.

Tests used:
H1299 [1] = assay: Inhibition of human telomerase in H1299 cell lysate at 10 uM by PCR-based telomeric repeat amplification protocol assay; format: cell-free
In short: (§1)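 TRAP assay on telomerase-active H1299 cell extracts, with RNase A-treated extract as the negative control. Compound was preincubated with extract for 5 min at room temperature before the telomerase extension and PCR amplification. The initial screen used 10 µM, and IC50 came from a dose series.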

[2] = (§2) Inhibition of human telomerase in H1299 cell lysate compound incubated for 5 mins prior to telomerase extension by PCR-based telomeric repeat amplification protocol assay; format: cell-free; in short: as §1
H1299 [3] = assay: as §2; format: cell-free; in short: as §1
H1299 [4] = assay: Inhibition of human telomerase in H1299 cell lysate compound incubated post-telomerase extension by PCR-based telomeric repeat amplification protocol assay; format: cell-free
In short: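 Modified TRAP assay (TRAP-M) to test for interference with Taq polymerase. Compound was added to H1299 extract reactions right after the telomerase extension step and before PCR amplification.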

[5] = Cytotoxicity against human H1299 cells assessed as cell growth at 1 uM after 48 hrs by MTT assay; format: functional; conditions: NCI-H1299, 48 h, read-out: Activity
In short: (§3)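 H1299 non-small lung cancer cells were grown in RPMI 1640 with 10% FBS and penicillin/streptomycin at 37 °C in 5% CO2. About 2×10³ cells were seeded per well and held 24 h, then washed with PBS and given fresh medium. Compound, freshly dissolved in DMSO and diluted in complete medium, was added for 48 h. MTT was read at 550 nm after SDS/DMF lysis at 37 °C for 16 h. Values are from three experiments, untreated = 100%, ±SD.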

[6] = Cytotoxicity against human H1299 cells assessed as cell growth at 10 uM after 48 hrs by MTT assay; format: functional; conditions: NCI-H1299, 48 h, read-out: Activity; in short: as §3
[7] = Cytotoxicity against human H1299 cells assessed as cell growth at 100 uM after 48 hrs by MTT assay; format: functional; conditions: NCI-H1299, 48 h, read-out: Activity; in short: as §3
[8] = Inhibition of human TERT expression in H1299 cells at 1 uM after 24 hrs by secreted alkaline phosphatase reporter gene assay relative to control; values are per cent of control; conditions: NCI-H1299
[9] = Inhibition of human TERT expression in H1299 cells at 10 uM after 24 hrs by secreted alkaline phosphatase reporter gene assay relative to control; values are per cent of control; conditions: NCI-H1299
[10] = Inhibition of human TERT expression in H1299 cells at 100 uM after 24 hrs by secreted alkaline phosphatase reporter gene assay relative to control; values are per cent of control; conditions: NCI-H1299

Structure (SMILES)	inhibition (H1299 [1])	IC50 [2] [nM]	inhibition (H1299 [3])	inhibition (H1299 [4])	growth at 1 µM [5] [%]	growth at 10 µM [6] [%]	growth at 100 µM [7] [%]	level, % of control [8] [%]	level, % of control [9] [%]	level, % of control [10] [%]
CC(C)NCCC(=O)Nc1cccc2c1C(=O)c1c(NC(=O)CCNC(C)C)cccc1C2=O	Active	3000	Dose-dependent effect	Dose-dependent effect	101	29	14	106	16	0
CCN(CC)CCC(=O)Nc1cccc2c1C(=O)c1c(NC(=O)CCN(CC)CC)cccc1C2=O	–	–	–	–	97	30	4	99	35	0
CC(C)CNCCC(=O)Nc1cccc2c1C(=O)c1c(NC(=O)CCNCC(C)C)cccc1C2=O	–	–	–	–	73	4	0	96	29	0
CCNCC(=O)Nc1cccc2c1C(=O)c1c(NC(=O)CNCC)cccc1C2=O	–	–	–	–	106	87	17	103	92	2
COC(=O)[C@H](C)NCC(=O)Nc1cccc2c1C(=O)c1c(NC(=O)CN[C@@H](C)C(=O)OC)cccc1C2=O	–	–	–	–	98	104	96	99	93	67
CCCN(C)CC(=O)Nc1cccc2c1C(=O)c1c(NC(=O)CN(C)CCC)cccc1C2=O	–	–	–	–	108	108	97	85	87	45
CCN(C)CCC(=O)Nc1cccc2c1C(=O)c1c(NC(=O)CCN(C)CC)cccc1C2=O	–	–	–	–	96	23	12	110	19	0
CN(C)CCCNCCC(=O)Nc1cccc2c1C(=O)c1c(NC(=O)CCNCCCN(C)C)cccc1C2=O	–	–	–	–	122	105	21	95	95	20
COC(=O)[C@@H](NCC(=O)Nc1cccc2c1C(=O)c1c(NC(=O)CN[C@H](C(=O)OC)c3ccccc3)cccc1C2=O)c1ccccc1	–	–	–	–	77	59	18	97	74	42
CC(C)(C)OC(=O)NCCNCCC(=O)Nc1cccc2c1C(=O)c1c(NC(=O)CCNCCNC(=O)OC(C)(C)C)cccc1C2=O	–	–	–	–	82	78	11	100	84	33
CCCN(CCC)CCC(=O)Nc1cccc2c1C(=O)c1c(NC(=O)CCN(CCC)CCC)cccc1C2=O	–	–	–	–	94	99	22	100	100	4
CNCCC(=O)Nc1cccc2c1C(=O)c1c(NC(=O)CCNC)cccc1C2=O	–	–	–	–	117	107	33	101	97	22
CN(C)CC(=O)Nc1cccc2c1C(=O)c1c(NC(=O)CN(C)C)cccc1C2=O	–	–	–	–	72	61	57	93	96	84
CCN(C)CC(=O)Nc1cccc2c1C(=O)c1c(NC(=O)CN(C)CC)cccc1C2=O	–	–	–	–	100	101	73	102	95	20
COC(=O)[C@H](CCSC)NCC(=O)Nc1cccc2c1C(=O)c1c(NC(=O)CN[C@@H](CCSC)C(=O)OC)cccc1C2=O	–	–	–	–	99	78	60	105	94	24
COC(=O)[C@@H](NCC(=O)Nc1cccc2c1C(=O)c1c(NC(=O)CN[C@H](C(=O)OC)C(C)C)cccc1C2=O)C(C)C	–	–	–	–	99	90	86	100	49	0
COC(=O)[C@@H](C)NCC(=O)Nc1cccc2c1C(=O)c1c(NC(=O)CN[C@H](C)C(=O)OC)cccc1C2=O	–	–	–	–	56	50	10	83	74	66
O=C1c2c(O)ccc(O)c2C(=O)c2c(NCCNCCO)ccc(NCCNCCO)c21 [MITOXANTRONE]	–	–	–	–	23	0	0	20	9	7
COc1cccc2c1C(=O)c1c(O)c3c(c(O)c1C2=O)C[C@@](O)(C(=O)CO)C[C@@H]3O[C@H]1C[C@H](N)[C@H](O)[C@H](C)O1 [DOXORUBICIN]	–	–	–	–	17	0	0	33	13	5
COC(=O)[C@H](COC(C)(C)C)NCC(=O)Nc1cccc2c1C(=O)c1c(NC(=O)CN[C@@H](COC(C)(C)C)C(=O)OC)cccc1C2=O	–	–	–	–	127	128	91	98	94	98
CC(C)NCC(=O)Nc1cccc2c1C(=O)c1c(NC(=O)CNC(C)C)cccc1C2=O	–	–	–	–	89	86	14	103	101	35
COC(=O)[C@H](NCC(=O)Nc1cccc2c1C(=O)c1c(NC(=O)CN[C@@H](C(=O)OC)C(C)C)cccc1C2=O)C(C)C	–	–	–	–	88	80	58	91	95	45
COC(=O)[C@@H]1CCCN1CC(=O)Nc1cccc2c1C(=O)c1c(NC(=O)CN3CCC[C@H]3C(=O)OC)cccc1C2=O	–	–	–	–	88	104	93	87	59	8
O=C(CNCc1cccc(C(F)(F)F)c1)Nc1cccc2c1C(=O)c1c(NC(=O)CNCc3cccc(C(F)(F)F)c3)cccc1C2=O	–	–	–	–	97	93	93	75	84	33
CCCN(CCC)CC(=O)Nc1cccc2c1C(=O)c1c(NC(=O)CN(CCC)CCC)cccc1C2=O	–	–	–	–	90	76	66	105	101	94
O=C(CCNCc1cc(F)cc(F)c1)Nc1cccc2c1C(=O)c1c(NC(=O)CCNCc3cc(F)cc(F)c3)cccc1C2=O	–	–	–	–	93	87	6	98	100	3
COC(=O)CN(C)CC(=O)Nc1cccc2c1C(=O)c1c(NC(=O)CN(C)CC(=O)OC)cccc1C2=O	–	–	–	–	71	88	46	106	95	73
CC(C)CNCC(=O)Nc1cccc2c1C(=O)c1c(NC(=O)CNCC(C)C)cccc1C2=O	–	–	–	–	53	44	28	110	86	77
COC(=O)[C@H](CC(C)C)NCC(=O)Nc1cccc2c1C(=O)c1c(NC(=O)CN[C@@H](CC(C)C)C(=O)OC)cccc1C2=O	–	–	–	–	112	102	96	101	101	88
CN(C)CCC(=O)Nc1cccc2c1C(=O)c1c(NC(=O)CCN(C)C)cccc1C2=O	–	–	–	–	93	24	11	87	20	0
